Test [1] has as its target T1, Glucocorticoid receptor (Homo sapiens, UniProt P04150).
T1 sequence (P04150 whole entry): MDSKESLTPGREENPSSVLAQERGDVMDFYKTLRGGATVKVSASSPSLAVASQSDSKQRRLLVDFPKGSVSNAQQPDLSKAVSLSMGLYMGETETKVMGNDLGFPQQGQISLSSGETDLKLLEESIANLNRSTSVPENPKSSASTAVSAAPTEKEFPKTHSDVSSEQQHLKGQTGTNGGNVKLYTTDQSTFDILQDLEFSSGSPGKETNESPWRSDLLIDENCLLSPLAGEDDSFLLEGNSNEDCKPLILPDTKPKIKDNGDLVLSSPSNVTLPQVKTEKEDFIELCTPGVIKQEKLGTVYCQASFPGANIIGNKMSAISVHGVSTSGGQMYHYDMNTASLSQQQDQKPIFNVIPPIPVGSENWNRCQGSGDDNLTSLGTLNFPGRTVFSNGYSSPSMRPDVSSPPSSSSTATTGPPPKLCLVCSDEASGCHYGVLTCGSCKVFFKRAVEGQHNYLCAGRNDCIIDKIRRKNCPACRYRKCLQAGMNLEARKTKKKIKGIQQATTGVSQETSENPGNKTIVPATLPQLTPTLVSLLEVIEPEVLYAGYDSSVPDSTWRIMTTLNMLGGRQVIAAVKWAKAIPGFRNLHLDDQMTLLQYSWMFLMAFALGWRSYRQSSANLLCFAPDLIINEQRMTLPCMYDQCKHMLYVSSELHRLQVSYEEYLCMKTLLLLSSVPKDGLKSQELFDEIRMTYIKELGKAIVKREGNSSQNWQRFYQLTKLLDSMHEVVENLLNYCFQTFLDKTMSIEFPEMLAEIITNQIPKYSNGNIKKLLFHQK
Nature of the test: Transactivation activity at glucocorticoid receptor alpha human 13D3/Huh7 cells assessed as induction of TAT activity after 4 hrs by spectrophotometry. It is filed as cell-based, Huh-7.

Test [2] deals with T1, Glucocorticoid receptor. Nature of the test: Transrepression activity at glucocorticoid receptor alpha in phorbol myristate acetate-stimulated human A549 cells assessed as inhibition of AP1 response element by luciferase reporter gene assay. In kind it is cell-based. For orientation: In a reporter assay the amount or activity of a reporter protein is the signal.
The target in test [3] is T1, Glucocorticoid receptor. Put plainly: Displacement of GS-red from glucocorticoid receptor by fluorescence polarization assay. On the technique in general: Fluorescence polarisation rises when a labelled molecule tumbles more slowly, as on binding a larger partner.
Test [4] addresses T1, Glucocorticoid receptor. Nature of the test: Transactivation activity at GR-alpha in human NP1 Hela cells assessed as induction of GAL4-DBD after 20 hrs by luciferase reporter gene assay. It is filed as cell-based.
The target in another test is T2, Progesterone receptor (Homo sapiens, UniProt P06401).
T2 sequence (P06401 whole entry): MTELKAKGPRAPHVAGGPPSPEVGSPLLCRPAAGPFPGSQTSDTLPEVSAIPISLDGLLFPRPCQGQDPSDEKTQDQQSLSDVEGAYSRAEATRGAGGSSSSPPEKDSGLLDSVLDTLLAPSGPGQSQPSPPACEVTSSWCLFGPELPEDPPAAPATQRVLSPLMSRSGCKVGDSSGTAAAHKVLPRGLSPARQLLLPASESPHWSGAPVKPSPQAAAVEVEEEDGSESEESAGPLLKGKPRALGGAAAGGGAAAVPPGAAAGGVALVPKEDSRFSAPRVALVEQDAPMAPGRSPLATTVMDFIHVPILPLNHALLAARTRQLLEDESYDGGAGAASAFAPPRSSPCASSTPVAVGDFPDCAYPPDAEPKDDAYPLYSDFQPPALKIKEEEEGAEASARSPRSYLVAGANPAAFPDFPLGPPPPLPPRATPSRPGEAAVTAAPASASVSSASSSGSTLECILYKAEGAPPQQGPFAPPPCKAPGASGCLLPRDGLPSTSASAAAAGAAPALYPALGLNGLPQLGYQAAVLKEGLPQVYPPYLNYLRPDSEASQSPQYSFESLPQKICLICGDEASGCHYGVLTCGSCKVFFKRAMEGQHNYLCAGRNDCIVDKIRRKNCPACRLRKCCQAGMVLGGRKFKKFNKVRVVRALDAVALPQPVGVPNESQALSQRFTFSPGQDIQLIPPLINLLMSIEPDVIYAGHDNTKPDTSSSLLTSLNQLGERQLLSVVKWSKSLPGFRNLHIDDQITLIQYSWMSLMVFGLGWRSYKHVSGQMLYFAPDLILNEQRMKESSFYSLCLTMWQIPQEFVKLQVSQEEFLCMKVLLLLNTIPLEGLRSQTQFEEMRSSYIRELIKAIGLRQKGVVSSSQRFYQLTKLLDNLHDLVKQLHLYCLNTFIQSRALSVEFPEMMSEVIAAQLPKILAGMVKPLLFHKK
Put plainly: Displacement of fluorescently labeled ligand from progesterone receptor by fluorescence polarization assay.

Test [5] concerns the target T1, Glucocorticoid receptor. Put plainly: Transactivation activity at GR-alpha in human NP1 Hela cells assessed as inhibition of GAL4-DBD after 20 hrs by luciferase reporter gene assay. In kind it is cell-based.
The target of another test is T3, Estrogen receptor (Homo sapiens, UniProt P03372).
T3 sequence (P03372 whole entry): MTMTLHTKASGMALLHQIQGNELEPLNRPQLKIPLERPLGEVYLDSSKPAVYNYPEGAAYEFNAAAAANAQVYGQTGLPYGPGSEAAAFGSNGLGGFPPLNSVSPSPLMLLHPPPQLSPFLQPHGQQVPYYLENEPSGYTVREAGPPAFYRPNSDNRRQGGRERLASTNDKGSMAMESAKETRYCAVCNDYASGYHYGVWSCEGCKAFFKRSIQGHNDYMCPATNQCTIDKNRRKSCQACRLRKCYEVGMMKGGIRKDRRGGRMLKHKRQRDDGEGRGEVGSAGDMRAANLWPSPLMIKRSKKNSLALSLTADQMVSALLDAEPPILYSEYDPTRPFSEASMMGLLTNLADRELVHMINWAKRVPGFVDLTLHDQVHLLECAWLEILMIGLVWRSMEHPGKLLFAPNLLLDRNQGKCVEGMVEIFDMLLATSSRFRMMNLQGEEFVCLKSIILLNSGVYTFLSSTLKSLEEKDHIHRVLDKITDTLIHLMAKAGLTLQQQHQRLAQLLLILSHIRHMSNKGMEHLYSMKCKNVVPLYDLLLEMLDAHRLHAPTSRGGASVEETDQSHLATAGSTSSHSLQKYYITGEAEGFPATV
Nature of the test: Displacement of fluorescently labeled ligand from ERalpha receptor by fluorescence polarization assay. Summed up:
(§1)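 Binding was measured by fluorescence polarization competition between compound and a fluorescent ligand for full-length receptor or ligand-binding domain. Values are means of at least two experiments.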

Test [6] addresses T4, Mineralocorticoid receptor (Homo sapiens, UniProt P08235).
T4 sequence (P08235 whole entry): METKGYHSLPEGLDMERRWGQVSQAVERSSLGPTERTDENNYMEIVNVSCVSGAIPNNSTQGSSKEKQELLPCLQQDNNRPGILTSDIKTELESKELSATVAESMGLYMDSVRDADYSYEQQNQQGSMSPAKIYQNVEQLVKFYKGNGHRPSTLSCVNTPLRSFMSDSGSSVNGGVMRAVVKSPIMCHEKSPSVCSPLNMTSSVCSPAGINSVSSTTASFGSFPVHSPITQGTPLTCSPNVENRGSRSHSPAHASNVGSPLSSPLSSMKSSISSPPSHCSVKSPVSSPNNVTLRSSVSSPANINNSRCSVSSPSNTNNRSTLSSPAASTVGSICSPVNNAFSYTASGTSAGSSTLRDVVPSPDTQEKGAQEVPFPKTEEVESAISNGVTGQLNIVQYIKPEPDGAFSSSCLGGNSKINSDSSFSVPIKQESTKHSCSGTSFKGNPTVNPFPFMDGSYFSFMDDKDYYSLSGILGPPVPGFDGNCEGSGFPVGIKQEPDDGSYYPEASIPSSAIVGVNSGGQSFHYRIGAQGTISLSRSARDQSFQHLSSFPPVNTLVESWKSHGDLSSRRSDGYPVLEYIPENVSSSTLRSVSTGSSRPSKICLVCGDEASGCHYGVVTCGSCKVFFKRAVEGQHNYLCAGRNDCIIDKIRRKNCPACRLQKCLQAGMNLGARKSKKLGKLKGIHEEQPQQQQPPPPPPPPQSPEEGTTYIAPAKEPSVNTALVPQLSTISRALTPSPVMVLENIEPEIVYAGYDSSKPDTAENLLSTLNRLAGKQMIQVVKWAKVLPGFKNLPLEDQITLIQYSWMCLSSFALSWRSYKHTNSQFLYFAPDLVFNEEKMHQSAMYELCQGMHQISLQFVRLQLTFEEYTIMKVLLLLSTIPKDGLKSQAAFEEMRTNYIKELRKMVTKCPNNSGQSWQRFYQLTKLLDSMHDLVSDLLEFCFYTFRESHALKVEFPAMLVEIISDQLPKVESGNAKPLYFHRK
Nature of the test: Agonist activity at human mineralocorticoid receptor expressed in human A549 cells by fluorescence polarization assay. It is filed as functional, cell-based.

Test [7] deals with T1, Glucocorticoid receptor. Put plainly: Transrepression activity at glucocorticoid receptor alpha in IL-1beta-stimulated human A549 cells assessed as inhibition of NFkappaB-dependent E-selectin transcription by luciferase reporter gene assay. In kind it is cell-based.
Another test concerns the target T5, Androgen receptor (Homo sapiens, UniProt P10275).
T5 sequence (P10275 whole entry): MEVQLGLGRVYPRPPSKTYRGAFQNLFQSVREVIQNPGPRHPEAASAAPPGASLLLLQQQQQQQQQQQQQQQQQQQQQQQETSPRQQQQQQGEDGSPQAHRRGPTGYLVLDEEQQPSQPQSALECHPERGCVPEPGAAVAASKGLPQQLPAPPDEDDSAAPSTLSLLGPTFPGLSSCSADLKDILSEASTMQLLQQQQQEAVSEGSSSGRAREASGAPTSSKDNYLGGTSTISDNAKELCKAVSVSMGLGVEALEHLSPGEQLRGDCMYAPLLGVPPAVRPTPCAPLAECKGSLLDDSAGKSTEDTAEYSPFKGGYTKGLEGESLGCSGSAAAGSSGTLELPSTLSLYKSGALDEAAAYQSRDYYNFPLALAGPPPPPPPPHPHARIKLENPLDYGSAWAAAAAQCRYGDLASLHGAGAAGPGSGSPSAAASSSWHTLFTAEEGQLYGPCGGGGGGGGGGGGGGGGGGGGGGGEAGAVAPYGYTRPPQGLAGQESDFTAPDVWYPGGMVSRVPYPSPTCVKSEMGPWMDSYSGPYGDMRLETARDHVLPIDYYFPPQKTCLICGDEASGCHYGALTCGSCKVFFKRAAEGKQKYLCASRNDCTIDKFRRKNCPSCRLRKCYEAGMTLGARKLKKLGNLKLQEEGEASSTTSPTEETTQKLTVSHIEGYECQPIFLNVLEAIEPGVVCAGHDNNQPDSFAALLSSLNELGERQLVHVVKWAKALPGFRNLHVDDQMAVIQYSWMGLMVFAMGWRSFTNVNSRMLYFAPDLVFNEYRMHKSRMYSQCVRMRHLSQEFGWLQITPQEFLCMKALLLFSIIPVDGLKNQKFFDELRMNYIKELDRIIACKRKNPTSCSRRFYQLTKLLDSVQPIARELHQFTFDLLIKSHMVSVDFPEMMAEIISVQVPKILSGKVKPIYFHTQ
Put plainly: Displacement of fluorescently labeled ligand from androgen receptor by fluorescence polarization assay. In a few lines:
as §1

Some results are limits rather than exact numbers.

`CC(C)Oc1ccc(-c2ccc3c(n2)Oc2ccccc2[C@H]3C(C)(C)C(=O)Nc2nncs2)cc1`: the concentration giving a half-maximal response (EC50) at Glucocorticoid receptor [1] came out at 107 nM; on Glucocorticoid receptor [2] it was 18.1 nM; at Glucocorticoid receptor [4], 135 nM; at Glucocorticoid receptor [5] it was 77 nM. The Ki at Glucocorticoid receptor [3] was determined as 1.6 nM; on Progesterone receptor it was 310 nM.
With `CN(C)C(=O)c1ccc(-c2ccc3c(n2)Oc2ccccc2[C@@H]3C(C)(C)C(=O)Nc2nncs2)cc1`, the EC50 on Glucocorticoid receptor [1] is 22.7 nM; on Glucocorticoid receptor [2] it was 12.2 nM; on Glucocorticoid receptor [4] it was 89 nM; on Glucocorticoid receptor [5], 42.7 nM; in test [6], above 5000 nM; at Glucocorticoid receptor [7], 4.6 nM. For the same molecule, the Ki is 1.74 nM on Glucocorticoid receptor [3], above 75000 nM at Estrogen receptor and 1230 nM on Progesterone receptor.
As for `CCCc1ccc(-c2ccc3c(n2)Oc2ccccc2[C@H]3C(C)(C)C(=O)Nc2nncs2)cc1`, the concentration for a half-maximal effect (EC50) on Glucocorticoid receptor [1] is 823 nM; on Glucocorticoid receptor [2], 15.1 nM; at Glucocorticoid receptor [4], 126 nM; on Glucocorticoid receptor [5], 36 nM; on Glucocorticoid receptor [7], 29.7 nM. Further, the Ki is 2.4 nM on Glucocorticoid receptor [3], 285 nM on Progesterone receptor and above 5000 nM at Androgen receptor.

What is called EC50 is the concentration at which the effect is half-maximal. Broadly, the Ki is a dissociation constant, usually derived from enzyme kinetics or from competition with a known ligand. High values mean weaker binding, low ones tighter binding.

Values taken from ChEMBL document CHEMBL1909630, “Azaxanthene based selective glucocorticoid receptor modulators: design, synthesis, and pharmacological evaluation of (S)-4-(5-(1-((1,3,4-thiadiazol-2-yl)amino)-2-methyl-1-oxopropan-2-yl)-5H-chromeno[2,3-b]pyridin-2-yl)-2-fluoro-N,N-dimethylbenzamide (BMS-776532) and its methylene homologue …” (J Med Chem, 2011).
